hERG rescue: compounds protecting human hERG from proarrhythmic drug block. activation (rescue from dofetilide block), less the hit threshold, % at 10 µM. AID 1511. Q12809. CHO-hERG, FluxOR thallium flux, dofetilide IC70 present. 310,000 tested, 0.51% active;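 active = activation above the mean of controls blocked by dofetilide plus 5 SD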;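 also: thallium influx through hERG after potassium depolarization seen as dye fluorescence rise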
KCNK9 inh: blocks the human KCNK9 two-pore domain potassium channel; AID 488922; 310,000 tested, 1.2% active; HEK293 KCNK9, FluxOR thallium flux fluorescence; hits give low values; B-score at 10 µM;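 active = ratio B-score over 3 SD below the library mean, with starting fluorescence within 5 SD of its mean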;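 also: negative B-score means less thallium flux so channel inhibition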
KCNQ1 block: blocks the human KCNQ1 potassium channel. CHO-K1 KCNQ1, FluxOR thallium flux fluorescence; hits give high values. B-score at 10 µM. 310,000 tested, 1.3% active. AID 2642;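 active = compounds whose thallium flux B-score, printed positive for inhibition, exceeds three library SD while starting fluorescence stays within three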;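 also: channel opened by potassium depolarization with thallium stimulus after 20 min compound exposure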
KCNQ1 pot: potentiates or activates the human KCNQ1 potassium channel; CHO-K1 KCNQ1, thallium flux FluxOR fluorescence; hits give high values; B-score at 10 µM; 310,000 tested, 0.35% active;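 active = fluorescence ratio B-score, a plate-corrected score, at least three library SD, with initial intensity B-score within 5 SD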
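Assay system: CHO-K1 cells stably expressing KCNQ1. Medium: assay buffer for compound exposure, DMSO matched across wells. Timing: 37 °C overnight plating, 90-min dark dye load, 20-min compound pretreatment. Signal: kinetic FluxOR fluorescence, 10 s baseline plus 110 s post-stimulus.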
Kir21 inh: Kir2.1 (mouse) channel inhibition; AID 1672; HEK293-Kir2.1, FluxOR thallium flux fluorescence; hits give low values; B-score at 10 µM; 310,000 tested, 0.85% active;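 active = fluorescence ratio B-score at or below minus 3 SD of library scores, with starting-brightness B-score within 2 SD, cut at about -4.2 in these data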;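 also: channel flux triggered by added potassium and thallium sulfate stimulus; B-score of peak minus minimum fluorescence over baseline after thallium stimulus; more negative B-score means stronger Kir2.1 block with less thallium influx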
Target sequence (P35561 whole entry, looked up): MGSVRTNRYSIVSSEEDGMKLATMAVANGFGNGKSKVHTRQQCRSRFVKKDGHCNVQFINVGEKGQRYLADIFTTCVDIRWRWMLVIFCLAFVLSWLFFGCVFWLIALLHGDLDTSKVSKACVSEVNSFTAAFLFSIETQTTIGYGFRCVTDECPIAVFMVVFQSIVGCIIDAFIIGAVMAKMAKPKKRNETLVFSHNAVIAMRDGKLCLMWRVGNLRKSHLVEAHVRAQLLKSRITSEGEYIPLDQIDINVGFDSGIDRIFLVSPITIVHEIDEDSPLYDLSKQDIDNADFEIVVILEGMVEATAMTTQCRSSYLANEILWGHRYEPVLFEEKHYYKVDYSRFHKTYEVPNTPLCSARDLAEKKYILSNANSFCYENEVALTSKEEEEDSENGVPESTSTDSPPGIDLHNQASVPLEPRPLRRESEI
KCNK3 inh: human KCNK3 channel inhibition, primary screen; B-score at 10 µM; O14649; 340,000 tested, 0.84% active; CHO-KCNK3 thallium flux, FluxOR fluorescence; hits give low values;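 active = B-score under library mean minus 4 SD, starting fluorescence ratio at most library mean plus 5 SD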;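 also: more negative B-score means stronger inhibition of thallium flux through KCNK3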
Of the large screens only hits and unclear results are named; the others gave an inactive call. A selection: hits, their analogues and other compounds. The true share with any hit is near 3.7%.

CC(=O)c1cccc(S(=O)(=O)Nc2ccc3nc(C)sc3c2)c1	none
CCCOc1ccc(C(=O)Nn2c(C)nc3ccccc3c2=O)cc1	hERG rescue 6.5
O=c1[nH]c(-c2cccnc2)nc2sc(-c3ccccc3)cc12	hERG rescue 6.9
COc1ccc(CNCCC(c2ccc(OC(C)C)cc2)c2ccccc2OC)cc1 (stereo unspecified)	KCNQ1 block 9, Kir21 inh -7.37
COC(=O)c1c(NC(=S)Nc2ccc(F)cc2[N+](=O)[O-])sc2c1CCCCC2	hERG rescue 6.4, KCNQ1 pot 10
S=c1nc(-c2ccccc2)n(CCCN2CCOCC2)c2c1CCCC2	hERG rescue 6.8
COc1ccc(C)cc1Nc1nc(N)c2ccccc2n1	Kir21 inh -4.9
CSc1sccc1/C=C(/C#N)C(=O)c1ccco1	none
CN(C)c1cc(N/N=C/c2ccc(Cl)cc2)nc(N(C)C)n1	KCNQ1 block 7
O=C(c1ccco1)N1CCN(C(=O)c2ccc(-c3ccccc3Cl)o2)CC1	none (no result: hERG rescue, KCNK9 inh, KCNQ1 block, KCNQ1 pot, Kir21 inh)
CCc1nnc(NC(=O)CCC(=O)N2CCN(Cc3ccc(F)cc3)CC2)s1	none
O=C(CCCc1ccccc1)NCCS(=O)(=O)N1CCN(c2ccccc2F)CC1	none
CC(C)CCn1c(=S)[nH]c2ncccc2c1=O	hERG rescue 9.9, KCNQ1 pot 10
COc1ccc(-c2c(-c3ccsc3)oc3ccc(N4CCOCC4)cc23)cn1	KCNK9 inh -7.9
O=C(NCCCl)Nc1ccc(Cl)c([N+](=O)[O-])c1	KCNQ1 block 10
COc1ccccc1C(=O)NNC(=S)NC(=O)c1cccs1	KCNQ1 pot 10
Cc1ccccc1N1CCN(Cc2cccc(C(=O)O)c2)CC1	none
Cc1ccccc1NC(=O)c1cc(C(=O)c2cc(Cl)ccc2O)cn(-c2ccccc2C)c1=O	KCNQ1 block 9
O=S1(=O)CCOCCCN1Cc1ccc(Cl)cc1	none
Cc1cc(=O)n2c3c(c4c(cc13)c(CN(C)C)cc(=O)n4C)OC2	none (no result: hERG rescue, KCNK9 inh, KCNQ1 block, KCNQ1 pot, Kir21 inh)
CCN(CC(=O)Nc1ccc(NC(C)=O)cc1)C(=O)/C=C/c1ccc(S(=O)(=O)N2CCCCCC2)cc1	none
CCCN1C(=O)/C(=C\C=C2\N(CC)c3ccccc3C2(C)C)SC1=S	KCNQ1 block 9
COc1ccc(C2CC(c3cccs3)=NN2c2ccc(C=O)cc2)cc1 (stereo unspecified)	none (no result: KCNK3 inh)
O=C(COC(=O)c1cc(=O)[nH]c2ccccc12)Nc1nc(-c2ccc(F)cc2)cs1	none (no result: hERG rescue, KCNK9 inh, KCNQ1 block, KCNQ1 pot, Kir21 inh)
O=C(Nc1nc(-c2cccs2)cs1)C1=COCCO1	none
CCC1(O)CC(C(=O)OC)=NN1C(=O)c1ccccc1 (stereo unspecified)	none
O=[n+]1c2c(n([O-])c3cc(F)c(N4CCCC4)cc31)CCCC2	KCNQ1 block 9
O=C(Nc1ccccc1C(=O)NCCCN1CCOCC1)c1ccc(F)cc1	none
COc1ccc(S(=O)(=O)NCC(=O)N(CC2CCCO2)C(C(=O)NC2CCCC2)C(C)C)cc1 (stereo unspecified)	none
C/C(=N\Nc1ncnc2sc(C)c(C)c12)c1ccccn1	KCNQ1 block 11
Cc1cccc(CSc2nnc([C@@H]3CCCN3C(=O)OC(C)(C)C)o2)c1	Kir21 inh -6
O=C(CCNc1ccc(Cl)cc1)c1cccs1	none
CCCCCOc1ccc(CSC(=N)N)cc1[N+](=O)[O-]	Kir21 inh -8.5
C=CCNc1nc(N2CCCCC2)c(C#N)c2c1CN(Cc1ccccc1)CC2	KCNK3 inh -11
COc1cc(/C=C(\NC(C)=O)C(=O)Nc2ccc(NC(C)=O)cc2)ccc1OC(C)=O	none
CC1CCCCC1NC(=O)COC(=O)c1c2c(nc3ccccc13)/C(=C\c1ccco1)CC2 (stereo unspecified)	KCNK3 inh -11 (no result: hERG rescue, KCNK9 inh, KCNQ1 block, KCNQ1 pot, Kir21 inh)
O=C(CNC(=O)c1cc(-c2ccccc2)nn1-c1ccccc1)Nc1ccccc1Br	none (no result: hERG rescue, KCNK9 inh, KCNQ1 block, KCNQ1 pot, Kir21 inh)
O=C(c1ccc(Cl)cc1)N1CCCOC1	hERG rescue 7.0
CC(=O)OCCNc1cc(N2CCN(C)CC2)c2noc3c2c1C(=O)c1ccccc1-3	none (no result: hERG rescue, KCNK9 inh, KCNQ1 block, KCNQ1 pot, Kir21 inh)
CCc1cc(/C(Cc2ccccn2)=N\O)c(O)cc1O	Kir21 inh -5.6
Nc1ccc(N=Nc2ccccc2O)c(N)c1	none
COC(=O)c1cc2occc2n1Cc1cccc(C)c1	none
CCOC(=O)c1c(NC(=O)COC(=O)c2nccnc2N)sc2c1CCC2	KCNK3 inh -11 (no result: hERG rescue, KCNK9 inh, KCNQ1 block, KCNQ1 pot, Kir21 inh)
S=C(Nc1ccccc1)Nc1ccc(OCc2ccccc2)cc1	none
Cc1onc(-c2ccc(Cl)cc2Cl)c1-c1csc(N/N=C/c2ccccc2Cl)n1	none
COc1ccc(N(C)C(=O)c2ccc3c(Cl)c4c(nc3c2)CCCC4)c(OC)c1	none
CCCn1c(SCC(=O)N2CC(=O)Nc3ccccc32)nc2ccccc21	Kir21 inh -6.9
O=c1c2ccc(Cl)cc2[nH]c(=S)n1CCC1=CCCCC1	hERG rescue 25, KCNQ1 pot 20
Cc1ccc(C(=O)NCC(=O)OCC(=O)Nc2cc(S(=O)(=O)N3CCOCC3)ccc2Cl)s1	none (no result: hERG rescue, KCNK9 inh, KCNQ1 block, KCNQ1 pot, Kir21 inh)
CCOC(=O)c1c(NC(=O)C(C)Sc2cccc[n+]2[O-])sc2c1CCN(Cc1ccccc1)C2 (stereo unspecified)	none (no result: hERG rescue, KCNK9 inh, KCNQ1 block, KCNQ1 pot, Kir21 inh)
Cc1ccccc1OC1C(=O)N(Cc2ccc3c(c2)OCO3)C1c1sccc1C (stereo unspecified)	none
Nc1cc(C(=O)c2cccs2)ccc1Cl	KCNK9 inh -6.8
Cc1onc(-c2ccccc2)c1-c1csc(N/N=C/c2ccccc2Cl)n1	KCNQ1 block 9
COC(=O)c1sc(S(=O)(=O)NCc2ccccc2)c(C(=O)OC)c1C	Kir21 inh -5.2
O=C1Nc2ccccc2/C1=C/c1cnc(-c2ccccc2)[nH]1	KCNK9 inh -6.62
CCCCn1c(N)c(N(CC(C)C)C(=O)c2cc(C)oc2C)c(=O)[nH]c1=O	none
COCCCNCCCOc1ccc(C(C)(C)c2ccccc2)cc1	Kir21 inh -8.2
COc1ccc(OC)c(Nc2c3ccccc3nc3ccccc23)c1	Kir21 inh -4.6
N#Cc1c[nH]n2c(=O)c3c(nc12)CCCC3	hERG rescue 5.4 (no result: KCNK3 inh)
COc1ccc(CCNC(=O)COC(=O)Cc2cccc3ccccc23)cc1	Kir21 inh -11.6
Cc1cccc(N2CCN(C(=O)c3ccncc3)CC2C)c1 (stereo unspecified)	hERG rescue 6.1
COc1ccc(C(=O)Nn2c(C)nc3ccccc3c2=O)cc1	none
